For orientation: LC50 means the concentration that kills 50% of the test population. The low end stands for a more lethal substance, the high end for a less lethal substance. By EC50 is commonly meant the midpoint of the concentration-response curve. A high value points to a less potent agent. Usually mortality stands for the percentage killed.

In series [1] the test system is endogenously expressed insect nAChRs. As to the kind of experiment: Whole-cell voltage clamp electrophysiology on isolated neurons. The class given is cell-based, Spodoptera frugiperda. The following applies: for relative agonist efficacy: relative to the amplitude elicited by 1 mM of acetylcholine, holding potential −70 mV.
A further series relates to Bemisia tabaci. As to the kind of experiment: Whitefly adult leaf-dip bioassay. The class given is in vivo. The following applies: for mortality at 16 µg/mL: Bemisia tabaci. The gist of the method:
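Adult B. tabaci, including neonicotinoid-resistant biotype B (Unai, Brazil, 2009). Cotton leaf discs (3.5 cm) were dipped 5 s in solutions made up in 0.02% Triton X-100, with diluent alone for controls. Discs were air-dried and laid on 12 g L−1 agar under ventilated lids. Three replicates per concentration, 20–30 females each, held at 22–24 °C; adult mortality scored after 72 h.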

The next series has as its system B. tabaci CYP6CM1. The series is described as follows: Metabolism of insecticides by recombinant CYP6CM1 microsomes. The class given is in vitro ADME, Bemisia tabaci. Particulars: 20 µM insecticide; 4 h at 30 °C; NADPH-regenerating system; UPLC-MS. The gist of the method:
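B. tabaci CYP6CM1 and Drosophila NADPH CPR were baculovirus-expressed in Sf9 cells and run as microsomes (0.2 mg mL−1 total protein) in 0.1 M K-phosphate. Regenerating system: 1.3 mM NADP+, 3.3 mM glucose-6-phosphate, 3.3 mM MgCl2, 0.4 U mL−1 G6PDH. Insecticide 20 µM, 30 °C, 4 h, triplicates, no-NADPH control. Quenched with acetonitrile (50% final), centrifuged, parent loss measured by UPLC–MS/MS in positive ion mode.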

Series [2] concerns lettuce aphids (Nasonovia ribisnigri). As to the kind of experiment: Field trials against lettuce aphids. The class given is in vivo. The following applies: seven lettuce field trials, foliar spray, rate g ha^−1: flupyradifurone 125, pymetrozine 200, thiacloprid 96, spirotetramat 75; for Efficacy (%) 6–10 DAA: 6–10 days after application; for Efficacy (%) 13–15 DAA: 13–15 days after application. In short, it runs like this: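 Seven lettuce field trials in the EU maritime zone, each including commercial formulated standard insecticides for comparison. Treatments were replicated 3–4 times per trial, with aphid infestations above economic threshold levels. Efficacy was assessed at various intervals after spraying by scoring surviving aphids.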

Series [3] deals with rat. As to the kind of experiment: Acute dermal toxicity. The format is in vivo. Particulars: technical flupyradifurone.
The subject of series [4] is rat. As to the kind of experiment: Acute inhalation toxicity. The class given is in vivo. The following applies: technical flupyradifurone.
Another series is described as follows: Skin irritation. Particulars: technical flupyradifurone.
The next series can be described thus: Eye irritation. Particulars: technical flupyradifurone.
Another series can be described thus: Mutagenicity. Particulars: technical flupyradifurone.
A short description of the next series: Carcinogenicity. The following applies: technical flupyradifurone.
The nature of series [5]: Reproductive and developmental toxicity. The following applies: technical flupyradifurone.
A short description of the next series: Fish acute toxicity. Particulars: rainbow trout, in vivo.
Series [6] in a line: Aquatic invertebrate acute toxicity. Particulars: Daphnia, in vivo.
The nature of the next series: Aquatic plant toxicity. Particulars: algae, in vivo.
The test system of the next series is Earthworm (Eisenia). The series is described as follows: Earthworm 14 day toxicity. The format is in vivo.
For series [7], the system named is Honey bee. The series is described as follows: Honey bee acute contact toxicity. The class given is in vivo. The following applies: technical flupyradifurone.
The subject of series [8] is Honey bee. The series is described as follows: Honey bee acute oral toxicity. The format is in vivo. The following applies: technical flupyradifurone.
The subject of series [9] is Honey bee. The series is described as follows: Honey bee foliage residue test. The class given is in vivo. The following applies: at 205 g ha^−1.
Series [10] has as its system Honey bee. The series is described as follows: Honey bee long-term field studies in oilseed rape. The class given is in vivo. The following applies: 205 g AI ha^−1 in oilseed rape, full bloom and bees actively foraging.
The next series deals with Bumblebee. The series is described as follows: Bumblebee acute contact toxicity. The format is in vivo. The following applies: technical flupyradifurone.
The test system of a further series is Myzus persicae. As to the kind of experiment: Speed of action: suppression of aphid honeydew excretion on oilseed rape. The class given is in vivo. Particulars: SL200, 75 g AI ha^−1 foliar on oilseed rape. The gist of the method:
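Susceptible M. persicae (strain NS): 100 aphids per plant on the abaxial leaf side of […] oilseed rape (six leaves). Sprayed 50 cm above the canopy with a track sprayer at 75 g AI ha−1 SL200 in 300 L ha−1 water; water controls; two replicates; 22 °C, 60–70% RH. Filter papers under the leaves were changed every 30 min up to 240 min and stained with ninhydrin; honeydew spot area was expressed as suppression relative to preapplication.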

For series [11], the system named is tomato plants (Solanum lycopersicum L.). As to the kind of experiment: Plant uptake and translocation by phosphor imaging. The following applies: [14C]-labelled, SL200; tomato plants harvested 1 day after soil drench. The gist of the method:
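Test compound was [pyridinylmethyl-14C]-labelled in SL200 and drenched at 24 mg AI plant−1 onto 21-day-old tomato in 5 L pots of sandy loam at 80–90% water-holding capacity. Plants were kept at 21/16 °C day/night with 14 h light and 60–70% RH. Shoots were cut at the soil surface, pressed, dried 24 h at 50 °C and exposed 6 days to phosphor imaging plates.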

Read-outs that look alike come from different tables or passages of the source. Bounds are passed on as bounds.

As for `O=[N+]([O-])NC1=NCCN1Cc1ccc(Cl)nc1` [Imidacloprid, imidacloprid, reference compound], the relative agonist efficacy in series [1] was determined as 0.15. For the same compound, the “response of adult females” value in the series on Bemisia tabaci (B. tabaci B-type strain (Unai, Brazil), concentrations of 1000 mg L^−1) is given as “do not respond at all”. In addition, the “degradation of parent compound by CYP6CM1 microsomes” value (from here on “degradation of parent compound”) in the series with B. tabaci CYP6CM1 is given as 23 ± 1%.
In the case of `CC(c1ccc(C(F)(F)F)nc1)S(C)(=O)=NC#N` (centres unmarked) [sulfoxaflor], in the series on B. tabaci CYP6CM1, the “degradation of parent compound” value was “not depleted at all”.
In the case of `CC1=NNC(=O)N(/N=C/c2cccnc2)C1` [Pymetrozine, pymetrozine], in [2], the “Efficacy (%) 6–10 DAA” value was found to be 79% and the “Efficacy (%) 13–15 DAA” value is given as 57%. Besides, the “degradation of parent compound” value in the series on B. tabaci CYP6CM1 was 70 ± 6%.
In the case of `N#C/N=C1\SCCN1Cc1ccc(Cl)nc1` [Thiacloprid, thiacloprid], in series [2], the “Efficacy (%) 6–10 DAA” value came out at 88% and the “Efficacy (%) 13–15 DAA” value is on record as 72%.
Take `O=C1C=C(N(Cc2ccc(Cl)nc2)CC(F)F)CO1` [Flupyradifurone, 4-{[(6-Chloropyridine-3-yl)methyl] (2,2-difluoroethyl)amino}furan-2 (5H)-one]: the “type of action on nAChRs” value in series [1] (isolated S. frugiperda neurons) is listed as “partial agonist”. Moreover, the relative agonist efficacy in [1] was 0.56. In addition, the “Acute dermal toxicity, rat LD50” value in the series with rat [3] is over 2000 mg kg^−1 body weight. Besides, the “Acute inhalation toxicity, rat LC50” value in the series on rat [4] is on record as over 4671 mg m^−3. Moreover, the Skin irritation entry in “Skin irritation” was “Non-irritant”. Moreover, in “Eye irritation”, the Eye irritation result was “Non-irritant”. Also, in the series “Mutagenicity”, the Mutagenicity result is given as “Not a mutagen”. Moreover, the Carcinogenicity entry in the series “Carcinogenicity” was “Not a carcinogen”. In addition, the “Reproductive and developmental toxicity” value in series [5] is “No concern”. The compound also displayed an LC50 in “Fish acute toxicity” of over 74.2 µg/mL. Moreover, the results for the EC50 (in [6]; in “Aquatic plant toxicity”) were over 77.6 µg/mL and over 80 µg/mL, respectively. In addition, in the series with Earthworm (Eisenia), the “Earthworm (Eisenia) 14 day LC50” value is listed as 193 mg kg^−1 dry weight soil. The “Honey bee acute contact LD50” value with Honey bee [7] is recorded as over 100 µg bee^−1. The “Honey bee acute oral LD50” value in the series on Honey bee [8] stood at 1200 ng bee^−1. In the series with Honey bee [9], the “Honey bee foliage residue” value is listed as “No effects at 205 g ha^−1”. Also, in the series with Honey bee [10], the “Honey bee long-term field studies” value is reported as “No adverse effects”. Moreover, in the series on Bumblebee, the “Bumblebee acute contact LD50” value was over 100 µg bee^−1. In addition, the mortality at 16 µg/mL came to 50% with Bemisia tabaci (read-out: adult mortality) and 100% in the series on Bemisia tabaci (read-out: nymph mortality). Besides, the “time to feeding (honeydew excretion) stop after spray application” value with Myzus persicae (aphids on abaxial leaf side) was at most 2 h. The “aphid mortality two days after application” value in the series on Myzus persicae (data not shown) is reported as “all aphids were dead”. In series [2], the “Efficacy (%) 6–10 DAA” value is on record as 96%. Besides, the “Efficacy (%) 13–15 DAA” value in series [2] came to 83%. Besides, the “degradation of parent compound” value with B. tabaci CYP6CM1 is “not depleted at all”. In addition, in series [11], the “root uptake and distribution after drench application” value is “fast root uptake”.
For `CCOC(=O)OC1=C(c2cc(C)ccc2C)C(=O)N[C@]12CC[C@@H](OC)CC2` [Spirotetramat, spirotetramat], in series [2], the “Efficacy (%) 6–10 DAA” value was determined as 90% and the “Efficacy (%) 13–15 DAA” value is reported as 98%. Moreover, the “degradation of parent compound” value in the series with B. tabaci CYP6CM1 was “not depleted at all”.

These data come from PMC4657471 (Pest Management Science, 2014).
